Test results as given in ChEMBL document CHEMBL1154279, “Cytotoxic compounds from the stems of Cinnamomum tenuifolium” (J Nat Prod, 2009).
Calls of active or inactive are those of the source. The rule behind the calls is not given here.

Assays:
[1] = test system: DU-145; test: Cell cycle arrest in human DU145 cells assessed as accumulation of cells at S phase at 1 uM after 72 hrs using propidium iodide stain by flow cytometry; format: functional
Outline: (§1)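 DU145 cells treated with 1, 5, 10 or 100 µM for 24 or 72 h; vehicle 1% DMSO in water. Adherent and floating cells pooled, fixed in PBS-MeOH (1:2) at 4 °C for at least 18 h, then stained 30 min at room temperature in the dark with propidium iodide 50 µg/mL plus RNase A 50 µg/mL. Flow cytometry, excitation 488 nm, emission above 580 nm, doublets gated out. Sub-G1 region taken as DNA damage; at least three runs.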

[2] = test system: DU-145; test: Cell cycle arrest in human DU145 cells assessed as accumulation of cells at G1 phase at 1 uM after 72 hrs using propidium iodide stain by flow cytometry; format: functional; outline: as §1
[3] = test system: DU-145; test: Cell cycle arrest in human DU145 cells assessed as accumulation of cells at sub-G1 phase at 1 uM after 72 hrs using propidium iodide stain by flow cytometry; format: functional; outline: as §1
[4] = test system: DU-145; test: Induction of apoptosis in human DU145 cells assessed as formation of granulation of nucleus after 24 hrs by Hoechst 33342 stainig; format: functional, cell-based
Outline: (§2)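 DU145 cells exposed to 1 and 100 µM for 24 h, vehicle 1% DMSO. Fixed in 3.7% paraformaldehyde, stained with Hoechst 33342 (5 µg/mL) at 37 °C for 1 h and examined by fluorescence microscopy. Cells with reduced nuclear size, chromatin condensation or nuclear fragmentation scored as apoptotic.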

[5] = test system: DU-145; test: Cytotoxicity against human DU145 cells after 72 hrs by XTT assay; format: functional, cell-based; conditions: DU-145, 24 h, in the assay text read “after 24 hrs” for “after 72 hrs”
[6] = test system: LNCaP; test: Cytotoxicity against human LNCAP cells after 72 hrs by XTT assay; format: functional, cell-based; conditions: 24 h, in the assay text read “after 24 hrs” for “after 72 hrs”
Outline: (§3)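 Prostate cancer cells in RPMI-1640 with 10% FBS, 37 °C, 5% CO2, grown to 70–80% confluence and treated at 0.1–100 µM for 24, 48 and 72 h. XTT labeling for 4 h at 37 °C, absorbance 450 nm (reference 650 nm) against control wells. IC50 derived from the mean of eight wells; taxol and cisplatin served as positive controls.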

[7] = test system: DU-145; test: Reduction of mitochondrial membrane potential in human DU145 cells using rhodamine 123 staining by spectrophotofluorimeter; format: functional, cell-based
Outline: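 DU145 cells incubated 6, 12, 18 or 24 h with or without 10 and 100 µM, then given 10 µM rhodamine 123 in serum-free medium for 15 min at 37 °C. Collected cells read within 15 min by spectrofluorimeter (ex 495, em 520 nm); three experiments.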

[8] = test system: DU-145; test: Increase in the ratio of cytochrome C concentration from cytosol to mitochondria in human DU145 cells at 100 uM after 24 hrs by ELISA; format: functional, cell-based
Outline: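 DU145 cells given 100 µM or DMSO vehicle for 6–24 h at 37 °C. Cytosolic fraction released with digitonin buffer on ice for 5 min; mitochondrial fraction taken by Triton/deoxycholate/SDS lysis and a 10000g spin. Cytochrome c in each fraction measured by ELISA and expressed as a cytosol/mitochondria ratio; three experiments, ANOVA with Dunnett's test.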

[9] = test system: DU-145; test: Induction of apoptosis in human DU145 cells assessed as caspase3 activation at 10 uM by ELISA; format: functional, cell-based
Outline: (§4)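 DU145 cells treated with 10 µM for 1, 3, 6, 12 and 24 h and lysed. Lysate (60 µg) incubated with Ac-DEVD-pNA or Ac-LEHD-pNA in PIPES buffer pH 7.2 at 37 °C for 1 h in the dark. pNA release read at 405 nm and expressed as percent change against untreated control.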

[10] = test system: DU-145; test: Induction of apoptosis in human DU145 cells assessed as caspase9 activation after 24 hrs by ELISA; format: functional, cell-based; conditions: TDE = time-dependent effect; outline: as §4
[11] = test system: DU-145; test: Antiproliferative activity in human DU145 cells at 10 uM after 24 hrs by XTT assay in the presence of Ac-DEVD-CMK; format: functional, cell-based
Outline: (§5)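 DU145 cells pretreated 60 min with 50 µM Ac-DEVD-CMK or 50 µM Ac-LEHD-CMK, then exposed to 10 µM compound for 24 h (vehicle 1% DMSO in water). Proliferation read by XTT: labeling mixture added for 4 h at 37 °C, OD 450 nm (reference 650 nm) versus control wells; mean ± SE of three experiments.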

[12] = test system: DU-145; test: Antiproliferative activity in human DU145 cells at 10 uM after 24 hrs by XTT assay in the presence of Ac-LEHD-CMK; format: functional, cell-based; outline: as §5
[13] = test system: DU-145; test: Induction of apoptosis in human DU145 cells assessed as PARP activation at 100 uM by ELISA; format: functional, cell-based
[14] = test system: DU-145; test: Increase of intracellular hydrogen peroxide and or peroxide in human DU145 cells at 50 uM after 24 hrs by DCFH-DA assay relative to control; format: functional
Outline: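 DU145 cells (1 × 10^4 per well) treated with 1, 10 or 50 µM for 6–24 h, then loaded with 10 µM DCFH-DA in serum-free medium for 30 min at 37 °C in the dark. DCF fluorescence read by spectrofluorimeter (ex 495, em 530 nm) within 15 min; five experiments.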

[15] = test system: DU-145; test: Induction of apoptosis in human DU145 cells assessed as increase in intracellular ROS level at 10 uM by DCHF-DA assay; format: functional, cell-based
[16] = test system: DU-145; test: Cell cycle arrest in human DU145 cells assessed as accumulation of cells at sub-G1 phase after 24 hrs using propidium iodide stain by flow cytometry; format: functional, cell-based; outline: as §1
[17] = test system: DU-145; test: Induction of apoptosis in human DU145 cells assessed as caspase9 activation by ELISA; format: functional, cell-based; conditions: TDE = time-dependent effect; outline: as §4
[18] = test system: DU-145; test: Induction of apoptosis in human DU145 cells assessed as change in cellular morphology after 24 hrs by Hoechst 33342 stainig; format: functional, cell-based; outline: as §2
[19] = test system: DU-145; test: Cytotoxicity against human DU145 cells at 100 uM after 72 hrs by XTT assay; format: functional, cell-based; outline: as §3
[20] = test system: DU-145; test: Cytotoxicity against human DU145 cells at 100 uM after 72 hrs by Trypan blue dye exclusion test; format: functional, cell-based
Outline: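 DU145 cells (1 × 10^5 per 60 mm dish) treated the following day with 1–100 µM for 24, 48 and 72 h. Cells harvested, washed twice with PBS and stained with trypan blue; unstained viable cells counted by microscope with a hemocytometer. Mean ± SE.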

[21] = test system: DU-145; test: Cell cycle arrest in human DU145 cells assessed as accumulation of cells at sub-G1 phase at 1 uM after 24 hrs using propidium iodide stain by flow cytometry; format: functional; outline: as §1
[22] = test system: DU-145; test: Cell cycle arrest in human DU145 cells assessed as accumulation of cells at G1 phase at 1 uM after 24 hrs using propidium iodide stain by flow cytometry; format: functional; outline: as §1
[23] = test system: DU-145; test: Cell cycle arrest in human DU145 cells assessed as accumulation of cells at S phase at 1 uM after 24 hrs using propidium iodide stain by flow cytometry; format: functional; outline: as §1

With `CCCCCCCCCCCCCCCCCCCCCCCC/C=C(/C(=O)OC)[C@@H](O)C(C)=O` [SECOTENUIFOLIDE A] the Activity [1] was 2.88%, the Activity [2] was 53.11% and the Activity [3] was 9.75%. For the same compound, the Activity [4] was “Active”, the EC50 [5] was < 7 µM and the IC50 [5] was 5.2 µM. For the same compound, the EC50 [6] was < 7 µM, the IC50 [6] was 6.76 µM and the Activity [7] was “Active”. The Activity [8] was “Active”, the Activity [9] was “Active” and the Activity [10] was “tde”. For the same compound, the Activity [11] was “inactive”, the Activity [12] was “inactive” and the Activity [13] was “Active”. The “fold change (FC)” value [14] was 2.5, the Activity [15] was “Active” and the Activity [16] was “Dose-dependent effect”. The Activity [17] was “tde”, the Activity [18] was “Active” and the Activity [19] was “Active”. For the same compound, the Activity [20] was “Active”, the Activity [21] was 6.56% and the Activity [22] was 44.45%. For the same compound, the Activity [23] was 3.31%.
